Tests used:
Type in all cases: functional
HT-29 = assay: Cytotoxicity against human HT29 cells by SRB method; details: for CC50: read-out: LC50 (the source's name)
In short: (§1)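 Human tumour lines (breast MDA-MB-231, lung A-549, colon HT-29) seeded in 96-well plates and left 24 h, then given vehicle or compound at 10 to 0.0026 µg/mL (10 dilutions) for 72 h. Read-out by SRB: PBS washes, 1% glutaraldehyde fix 15 min, 0.4% SRB in 1% acetic acid 30 min RT, dye extracted into 10 mM Tris base, A490. A time-zero plate was read before treatment.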

A549 = assay: Cytotoxicity against human A549 cells by SRB method; in short: as §1
MDA-MB-231 = assay: Cytotoxicity against human MDA-MB-231 cells by SRB method; in short: as §1
[1] = read-out: LC50 (the source's name)

`COc1c(C)c(O)c2c(c1O)[C@@H]1C3=Cc4c(OC(C)=O)c(C)c5c(c4[C@H](COCc4ccccc4)N3[C@@H](C#N)[C@H](C2=O)N1C)OCO5` was tested, and the GI50 (HT-29) was 4.06 µM, the TGI (HT-29) was 6.72 µM and the CC50 (HT-29) was 14.5 µM. For the same compound, the GI50 (A549) was 6.57 µM and the GI50 (MDA-MB-231) was 5.63 µM.
Work on `C/C=C(/C)C(=O)OC[C@H]1C2=C(C=C3[C@H]4c5c(O)c(OC)c(C)c(O)c5C(=O)[C@@H](C(=O)N31)N4C)C(=O)C(C)=C(OC)C2=O` [CRIBROSTATIN 5] yielded a GI50 (HT-29) of 6.74 µM, a TGI (HT-29) of 7.43 µM and a GI50 (A549) of 7.09 µM. It also gave a TGI (A549) of 11.6 µM and a GI50 (MDA-MB-231) of 4.49 µM.
`COc1c(C)cc2c(c1OCc1ccccc1)[C@@H]1C3=Cc4c(OC(C)=O)c(C)c(OC)c(OC)c4[C@H](COCc4ccccc4)N3[C@@H](C#N)[C@H](C2)N1C` gave a GI50 (HT-29) of 0.2 µM, a TGI (HT-29) of 0.26 µM and a CC50 (HT-29) of 0.36 µM. It also gave a GI50 (A549) of 0.24 µM, a TGI (A549) of 0.3 µM and a CC50 (A549; [1]) of 0.41 µM. It also gave a GI50 (MDA-MB-231) of 0.26 µM, a TGI (MDA-MB-231) of 0.35 µM and a CC50 (MDA-MB-231; [1]) of 0.48 µM.
`C/C=C(/C)C(=O)OC[C@H]1c2c(c(OC(C)=O)c(C)c3c2OCO3)C=C2[C@H]3c4c(O)c(OC)c(C)c(O)c4C(=O)[C@@H](C(=O)N21)N3C` gave a GI50 (HT-29) of 11.1 µM, a GI50 (A549) of 7.73 µM and a GI50 (MDA-MB-231) of 14 µM.
